High-throughput results from PubChem BioAssay.
Compounds with a hit are over-represented: about 3.8% of the library has one in this group of screens.
HSP90 refold inh: HSP90 inhibitors, primary screen, cell lysate, luminescence | Heat shock protein HSP 90 (rabbit reticulocyte lysate; luciferase refolding) | Rabbit reticulocyte lysate, luciferase refolding luminescence, 3 h | inhibition, % at 5.6 µM | 0.91% of 290,000 active;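 active = inhibition above the screen-wide mean plus 3 SD, computed separately per campaign, cut at about 16% in these data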;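 also: 0% = DMSO wells and 100% = 60 µM geldanamycin wells; inhibitors lower the luminescence because luciferase stays unfolded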
NS3 helicase inh: inhibitors of HCV NS3 helicase, primary screen, biochemical, Cy5 molecular beacon fluorescence; NS3 helicase DNA unwinding; 0.56% of 290,000 active; inhibition, % at 10.9 µM; AID 1800, 2009;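 active = inhibition above the mean of all tested compounds plus 3 SD, set per campaign, cut at about 35% in these data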;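 also: 0% = DMSO wells and 100% = thioflavine S control wells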
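test system = hepatitis C virus NS3 helicase domain fragment enzyme | reagent = annealed dual-labelled DNA beacon duplex, ATP-started | times = 1 h at 25 °C | detection = Cy5 fluorescence, 0 and 60 min reads | read-out basis = percent inhibition from t60/t0 fluorescence ratio | control set = DMSO and thioflavine S | replication = one well per compound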
HSF1 inhib: HSF1 inhibitors in luciferase reporter cells, primary screen, cell-based, NIH3T3, luminescence; NIH3T3-HGL HSE-luciferase, MG132-induced, luminescence 8 h; hits give low values; activity change, negative = inhibition, % at 7.5 µM (by protocol); 0.77% of 300,000 active;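 active = more than half of replicate wells show activity change below -50%, luminescence cut by over half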;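 also: luciferase reports HSF-1 transcriptional activity via heat shock element; 0% = median of DMSO wells and -100% = zero luminescence signal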
HSF-1 act: HSF-1 activators, primary screen, NIH3T3-HGL cells, MG132 stress, luminescence, single point. NIH3T3-HGL HSF-1 luciferase reporter, 8 h; 100% = twice DMSO control signal. activation, % at 9 µM. 1.7% of 300,000 active;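 active = mean replicate activation of at least 50% with a set share of replicates each reaching 50%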;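 also: 0% = median of the neutral control wells and 100% = twice that signal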
Hep lipid drop: inhibitors of hepatocyte lipid droplet formation, primary screen, imaging, high-throughput imaging, BODIPY stain. AML12 mouse hepatocytes, oleate lipid droplets. inhibition, % at 6.5 µM. 0.4% of 240,000 active. AID 1656, 2009;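 active = lipid droplet intensity inhibited by at least 50%, with more than 500 cells counted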
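Test system: AML12 hepatocytes (mouse); reagent: oleate loading, 100 µM; dosing: one dose, 6.5 µM compound; incubation: overnight exposure; signal: fluorescence imaging, 20x objective, two fields per well; read-out basis: % inhibition of corrected integrated BODIPY droplet signal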
Hep lipid conf: hepatocyte lipid droplet accumulation inhibitors, confirmation, imaging, AML12 mouse hepatocytes, single concentration, high-content | shares compounds with Hep lipid drop | BODIPY lipid droplet imaging; droplets induced with 100 µM oleic acid | inhibition, % at 5.2 µM | 65% of 870 active | AID 463183, 2010;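 active = inhibition of lipid droplet metric at least 50%, with more than 300 cells in each of four replicates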;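 also: plate controls were DMSO with oleic acid for no effect and 5 µM Triacsin-C for full effect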
AML12 cytotox: AML12 hepatocyte cytotoxicity, counter-screen for hepatic lipid droplet formation project, imaging, DAPI nuclear morphology imaging. z-score at 5 µM. AML12 mouse hepatocytes; hits give high values; cells fed 100 µM oleate overnight. 3% of 870 active. shares compounds with Hep lipid drop; in the data active = z-score above about 6.3;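 also: compound exposure lasted overnight at 37 °C before fixation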
AML12 tox conf: AML12 hepatocyte cytotoxicity, confirmation, cytotoxicity control for hepatic lipid droplet formation project, cell-based, single concentration | shares compounds with Hep lipid drop | AML12 mouse hepatocyte viability, ATP luminescence; cells loaded with 100 µM oleic acid | cytotoxicity, % at 50 µM | 530 tested, under 10 active | AID 463219, 2010;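 active = cytotoxicity above 50% in each of four replicates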;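 also: compound exposure lasted overnight at 37 °C before the ATP read; 0% = DMSO-treated cells and 100% = wells with no cells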
An asterisk follows results filed as active; / = not tested or not shown.

SMILES	HSP90 refold inh	NS3 helicase inh	HSF1 inhib	HSF-1 act	Hep lipid drop	Hep lipid conf	AML12 cytotox	AML12 tox conf
O=c1[nH]c(=O)n(Cc2ccccc2)c2nc(-c3ccc(Oc4ccc(F)cc4)c([N+](=O)[O-])c3)n(CCO)c12	4	-12	9	30	64*	71*	1.1	1
C/C(=N\Nc1nc(-c2ccccc2)cs1)c1cccs1	11	10	-70*	-75	52*	96*	-1.2	28
O=C(Nc1ccc([N+](=O)[O-])cn1)c1cc(-c2cccc(Cl)c2)nc2ccccc12	2	9	3	-5	68*	38	0.22	/
N#CC(=C1CCCC1)c1nc(-c2ccccc2O)cs1	-1	5	22	20	/	/	/	/
CCCOc1ccc(/C=N/Nc2ccccc2[N+](=O)[O-])c(OCCC)c1	-4	1	-1	19	81*	113*	-0.49	7
O=C(N/N=C/c1cc(Br)c(O)c(Br)c1O)c1cccnc1	1	32	3	39	-5	/	/	/
O=C(O)CN1C(=O)/C(=C\c2cccc(OCc3ccc(Cl)cc3Cl)c2)SC1=S	7	19	-2	10	2	/	/	/
Cc1cc(O)c(C)c(O)c1/C=N/NC(=O)c1cccnc1	1	-5	3	-8	59*	0	-1.1	/
O=C(CSc1nc2ccccc2s1)N1N=C(c2cccs2)CC1c1ccc(F)cc1 (centres undefined)	-5	-6	-5	10	-10	/	/	/
COc1ccc(Cl)c(NC(=O)C/C(C)=N/NC(=O)CCc2ccccc2)c1	-2	-6	5	21	122*	99*	-0.55	12
Cc1ccc(-n2nnnc2SCC(=O)Nc2ncc(Cc3ccccc3Cl)s2)cc1	0	14	0	2	79*	104*	0.26	10
CCOc1ccc(CCNC(=O)COC(=O)/C=C/c2ccc(OC)c(OC)c2)cc1OCC	-3	-6	-7	-4	94*	109*	-0.73	7
O=C(NCCc1ccccc1)c1oc2ccccc2c1COc1ccccc1	1	-12	12	22	64*	87*	-0.082	-9
CS(=O)(=O)/C(C#N)=C\c1cnc(S(=O)(=O)c2ccccc2)s1	3	-1	21	32	/	/	/	/
Cc1ccc(-n2nc3c(=O)n(CC(=O)NC4CCCCC4)nc(C)c3c2C)cc1	2	5	2	-5	57*	88*	-0.23	17
Nc1ccc(S(=O)(=O)N2CCCC2C(=O)O)cc1 (centres undefined)	5	16	-6	1	-19	/	/	/
COc1ccc(-c2csc(NNC3=NCCCCC3)n2)cc1	7	-15	13	4	115*	112*	-0.25	32
CCN(CC(=O)Nc1cc(S(=O)(=O)N2CCCCC2)ccc1C)Cc1ccccc1	/	/	4	1	/	/	/	/
O=C(O)c1ccc(N/N=C/c2cccc(F)c2)cc1	3	6	-7	-11	2	/	/	/
Cn1c(=O)c(=O)n(C)c2cc(N3CCCC3)c(NS(=O)(=O)c3ccc(Cl)cc3)cc21	-2	-4	1	1	50*	8	-0.61	/
C=CCN(CC(=O)Nc1c(C)cccc1CC)C(=O)SCCC	-4	-2	-7	7	41	/	/	/
COc1ccc(NC2CCCN(C(=O)c3cc4ncccn4n3)C2)cc1 (centres undefined)	-7	9	2	19	13	/	/	/
COc1cccc(C(=O)Nc2nc3ccccc3s2)c1	3	14	27	47	11	/	/	/
CCCc1c(C(=O)Nc2cc(C)on2)cnn1-c1ccccc1	4	-17	1	17	2	/	/	/
CCCCc1ccc(NC(=O)CSc2nc3ncccc3[nH]2)cc1	-2	4	8	8	52*	92*	-0.43	30
